Laboratory results as given in ChEMBL document CHEMBL5678802, “Small-molecule p21-activated kinase inhibitor PF-3758309 is a potent inhibitor of oncogenic signaling and tumor growth” (Proc Natl Acad Sci U S A, 2010).

Legend:
[1] = test system: RKO; experiment: Antiproliferative activity against human RKO cells assessed as inhibition of cell proliferation incubated for 3 days by CellTiter-Glo Luminescent Cell Viability Assay; type: functional, cell-based; conditions: 72 h
In short: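 Cells of each line were plated in 384-well plates on day 1 and exposed to compound from day 2 for 3 days. On day 5 all medium was aspirated. Viable cell number was read by CellTiter-Glo luminescence, which quantifies cellular ATP.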

[2] = test system: NCI-H1437; experiment: Inhibition of anchorage independent cell growth in human NCI-H1437 cells incubated for 6 days by Alamar blue reagent based fluorescence plate reader analysis; type: functional; conditions: NCI-H1437, 144 h
[3] = target: AMP-activated protein kinase (AMPK) alpha-1/beta-1/gamma-1 (Homo sapiens, UniProt P54619+Q13131+Q9Y478); experiment: Inhibition of human AMPK alpha1/beta1/gamma1 in presence of ATP by cellular assay; type: protein-complex assay
Sequence of AMP-activated protein kinase (AMPK) alpha-1/beta-1/gamma-1 (P54619 whole entry): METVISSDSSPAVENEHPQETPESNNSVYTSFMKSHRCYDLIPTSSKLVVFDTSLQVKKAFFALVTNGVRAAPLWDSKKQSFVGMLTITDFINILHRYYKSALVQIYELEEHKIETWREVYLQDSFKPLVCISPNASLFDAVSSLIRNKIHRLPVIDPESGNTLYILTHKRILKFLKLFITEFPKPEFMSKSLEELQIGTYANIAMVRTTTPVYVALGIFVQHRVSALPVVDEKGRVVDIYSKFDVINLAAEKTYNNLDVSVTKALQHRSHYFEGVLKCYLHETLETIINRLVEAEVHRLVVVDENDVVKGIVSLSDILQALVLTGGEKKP
Sequence of AMP-activated protein kinase (AMPK) alpha-1/beta-1/gamma-1 (Q9Y478 whole entry): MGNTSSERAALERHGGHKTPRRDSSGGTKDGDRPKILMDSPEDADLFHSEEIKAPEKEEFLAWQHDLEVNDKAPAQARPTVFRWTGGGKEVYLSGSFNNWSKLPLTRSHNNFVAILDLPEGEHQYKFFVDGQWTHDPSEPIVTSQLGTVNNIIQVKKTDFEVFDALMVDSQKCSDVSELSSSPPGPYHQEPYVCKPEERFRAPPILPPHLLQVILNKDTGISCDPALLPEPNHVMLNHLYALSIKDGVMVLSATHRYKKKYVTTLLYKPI
Sequence of AMP-activated protein kinase (AMPK) alpha-1/beta-1/gamma-1 (Q13131 whole entry): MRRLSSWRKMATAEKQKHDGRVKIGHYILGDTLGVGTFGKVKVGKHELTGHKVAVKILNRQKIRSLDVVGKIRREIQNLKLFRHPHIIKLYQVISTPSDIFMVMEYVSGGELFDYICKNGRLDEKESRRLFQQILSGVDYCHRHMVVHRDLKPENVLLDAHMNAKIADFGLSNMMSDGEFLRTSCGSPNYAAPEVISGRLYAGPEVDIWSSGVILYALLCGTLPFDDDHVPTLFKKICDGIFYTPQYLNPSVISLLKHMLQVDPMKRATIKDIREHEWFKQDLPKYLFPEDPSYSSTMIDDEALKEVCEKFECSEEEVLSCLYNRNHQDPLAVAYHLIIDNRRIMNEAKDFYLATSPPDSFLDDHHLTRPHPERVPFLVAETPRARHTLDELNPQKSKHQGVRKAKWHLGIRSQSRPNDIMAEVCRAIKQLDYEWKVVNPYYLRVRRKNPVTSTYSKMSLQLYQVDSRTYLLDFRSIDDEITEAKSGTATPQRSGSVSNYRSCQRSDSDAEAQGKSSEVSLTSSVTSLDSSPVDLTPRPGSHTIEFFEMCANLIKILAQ

[4] = In vivo inhibition of PAK4 in nude mouse xenografted with human HCT-116 cells assessed as reduction in phosphorylated GEF-H1 level at 1.1 to 3.3 mg/kg, sc administered for 6 days by ELISA relative to control; type: functional; parameters: scale not given: the % may be the effect or the level left; conditions: dose 1.1-3.3 mg/kg, time 6 day
[5] = test system: CFPAC-1; experiment: Antiproliferative activity against human CFPAC-1 cells assessed as inhibition of cell proliferation incubated for 3 days by CellTiter-Glo Luminescent Cell Viability Assay; type: functional, cell-based; conditions: CFPAC-1, 72 h
In short: (§1)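 Cancer cell lines seeded in 384-well plates on day 1; compound added on day 2 and left for 3 days. On day 5 all medium was aspirated, and viable cells were quantified by CellTiter-Glo luminescence, which measures cellular ATP. Dose-dependent effects on proliferation were determined.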

[6] = target: High affinity nerve growth factor receptor (Homo sapiens, UniProt P04629); experiment: Inhibition of human TRKa in presence of ATP
Sequence of High affinity nerve growth factor receptor (P04629 whole entry): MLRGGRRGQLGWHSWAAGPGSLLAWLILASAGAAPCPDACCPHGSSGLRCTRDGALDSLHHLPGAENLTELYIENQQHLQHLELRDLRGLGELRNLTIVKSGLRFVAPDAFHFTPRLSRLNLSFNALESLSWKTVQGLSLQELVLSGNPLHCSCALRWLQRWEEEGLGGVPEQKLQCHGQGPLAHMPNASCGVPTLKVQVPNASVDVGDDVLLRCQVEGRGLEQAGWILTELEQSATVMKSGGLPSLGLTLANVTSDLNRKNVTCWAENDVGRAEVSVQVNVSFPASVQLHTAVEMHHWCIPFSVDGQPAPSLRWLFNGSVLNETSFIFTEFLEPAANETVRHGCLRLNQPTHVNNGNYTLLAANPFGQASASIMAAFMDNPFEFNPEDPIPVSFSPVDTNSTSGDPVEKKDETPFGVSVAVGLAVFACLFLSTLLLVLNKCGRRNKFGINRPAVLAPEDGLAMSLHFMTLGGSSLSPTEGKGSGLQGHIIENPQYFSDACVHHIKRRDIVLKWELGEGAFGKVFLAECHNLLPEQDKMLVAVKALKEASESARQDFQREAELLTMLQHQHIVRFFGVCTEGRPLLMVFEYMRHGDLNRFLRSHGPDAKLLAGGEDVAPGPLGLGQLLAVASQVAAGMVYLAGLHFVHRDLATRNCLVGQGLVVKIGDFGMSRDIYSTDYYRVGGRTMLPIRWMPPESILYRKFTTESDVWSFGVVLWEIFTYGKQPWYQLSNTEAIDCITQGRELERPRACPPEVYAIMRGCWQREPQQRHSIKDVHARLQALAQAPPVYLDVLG

[7] = test system: NCI-H23; experiment: Inhibition of anchorage independent cell growth in human NCI-H23 cells incubated for 6 days by Alamar blue reagent based fluorescence plate reader analysis; type: functional; conditions: NCI-H23, 144 h
[8] = test system: MDA-MB-415; experiment: Antiproliferative activity against human MDA-MB-415 cells assessed as inhibition of cell proliferation incubated for 3 days by CellTiter-Glo Luminescent Cell Viability Assay; type: functional, cell-based; conditions: MDA-MB-415, 72 h; in short: as §1
[9] = test system: NCI-H1666; experiment: Inhibition of anchorage independent cell growth in human NCI-H1666 cells incubated for 6 days by Alamar blue reagent based fluorescence plate reader analysis; type: functional; conditions: NCI-H1666, 144 h
[10] = test system: LS-123; experiment: Antiproliferative activity against human LS-123 cells assessed as inhibition of cell proliferation incubated for 3 days by CellTiter-Glo Luminescent Cell Viability Assay; type: functional, cell-based; conditions: LS-123, 72 h; in short: as §1
[11] = test system: CAMA-1; experiment: Antiproliferative activity against human CAMA-1 cells assessed as inhibition of cell proliferation incubated for 3 days by CellTiter-Glo Luminescent Cell Viability Assay; type: functional, cell-based; conditions: CAMA-1, 72 h; in short: as §1
[12] = target: RAC-gamma serine/threonine-protein kinase (Homo sapiens, UniProt Q9Y243); experiment: Inhibition of human AKT3 in presence of ATP relative to control; conditions: concentration not given here
Sequence of RAC-gamma serine/threonine-protein kinase (Q9Y243 whole entry): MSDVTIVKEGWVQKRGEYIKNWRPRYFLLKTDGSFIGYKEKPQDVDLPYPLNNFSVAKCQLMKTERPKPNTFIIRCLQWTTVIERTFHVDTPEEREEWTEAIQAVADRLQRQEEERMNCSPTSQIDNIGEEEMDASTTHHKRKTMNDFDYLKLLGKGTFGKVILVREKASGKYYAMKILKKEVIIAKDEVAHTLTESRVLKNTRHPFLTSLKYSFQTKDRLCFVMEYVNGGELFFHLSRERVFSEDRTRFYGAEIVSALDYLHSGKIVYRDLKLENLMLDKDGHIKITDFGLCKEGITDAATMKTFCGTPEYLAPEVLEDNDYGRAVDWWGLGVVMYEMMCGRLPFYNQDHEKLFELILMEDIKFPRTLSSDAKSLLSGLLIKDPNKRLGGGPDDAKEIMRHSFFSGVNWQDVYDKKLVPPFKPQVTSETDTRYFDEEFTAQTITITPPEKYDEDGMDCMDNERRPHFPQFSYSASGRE

[13] = test system: NCI-H1651; experiment: Antiproliferative activity against human NCI-H1651 cells assessed as inhibition of cell proliferation incubated for 3 days by CellTiter-Glo Luminescent Cell Viability Assay; type: functional, cell-based; conditions: NCI-H1651, 72 h; in short: as §1
[14] = target: Proto-oncogene tyrosine-protein kinase Src (Homo sapiens, UniProt P12931); experiment: Inhibition of human SRC assessed as inhibition constant in presence of ATP
Sequence of Proto-oncogene tyrosine-protein kinase Src (P12931 2-536 limits assumed): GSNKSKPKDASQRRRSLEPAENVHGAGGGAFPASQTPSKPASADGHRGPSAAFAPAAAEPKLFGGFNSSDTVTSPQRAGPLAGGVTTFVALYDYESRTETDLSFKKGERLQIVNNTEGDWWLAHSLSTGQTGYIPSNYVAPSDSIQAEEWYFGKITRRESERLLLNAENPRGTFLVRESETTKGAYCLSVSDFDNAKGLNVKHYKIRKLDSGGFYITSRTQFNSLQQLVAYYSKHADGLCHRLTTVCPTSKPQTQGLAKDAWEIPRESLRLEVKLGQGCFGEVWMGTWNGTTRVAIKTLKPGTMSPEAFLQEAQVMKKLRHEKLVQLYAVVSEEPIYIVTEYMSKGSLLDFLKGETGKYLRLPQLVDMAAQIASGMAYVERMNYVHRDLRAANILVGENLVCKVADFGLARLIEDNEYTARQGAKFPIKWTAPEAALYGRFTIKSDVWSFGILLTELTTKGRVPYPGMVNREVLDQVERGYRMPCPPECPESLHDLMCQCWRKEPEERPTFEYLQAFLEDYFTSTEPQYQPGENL

[15] = target: T1, cGMP-dependent protein kinase 1 (Homo sapiens, UniProt Q13976); experiment: Inhibition of human PRKG1 in presence of ATP by cellular assay
T1 sequence (Q13976 whole entry): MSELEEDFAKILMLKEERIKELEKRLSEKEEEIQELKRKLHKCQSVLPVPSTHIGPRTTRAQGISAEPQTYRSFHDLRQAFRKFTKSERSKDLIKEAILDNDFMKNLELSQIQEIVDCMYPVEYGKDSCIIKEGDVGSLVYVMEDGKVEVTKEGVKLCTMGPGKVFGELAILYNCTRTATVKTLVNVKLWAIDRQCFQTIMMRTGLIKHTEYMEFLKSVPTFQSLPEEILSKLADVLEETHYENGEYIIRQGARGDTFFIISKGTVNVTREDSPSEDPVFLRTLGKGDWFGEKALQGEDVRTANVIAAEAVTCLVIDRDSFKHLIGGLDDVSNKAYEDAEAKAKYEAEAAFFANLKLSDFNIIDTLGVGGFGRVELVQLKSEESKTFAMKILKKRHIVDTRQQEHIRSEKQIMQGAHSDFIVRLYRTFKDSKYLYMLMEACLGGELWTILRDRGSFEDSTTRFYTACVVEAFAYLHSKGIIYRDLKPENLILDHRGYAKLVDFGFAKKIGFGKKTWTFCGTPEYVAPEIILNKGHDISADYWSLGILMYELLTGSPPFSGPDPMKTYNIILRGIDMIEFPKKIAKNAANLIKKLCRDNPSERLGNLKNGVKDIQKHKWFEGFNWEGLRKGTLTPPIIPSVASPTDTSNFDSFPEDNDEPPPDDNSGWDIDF

[16] = target: Protein kinase C gamma type (Homo sapiens, UniProt P05129); experiment: Inhibition of human PKCgamma in presence of ATP relative to control; conditions: concentration not given here
[17] = test system: BXPC-3; experiment: Antiproliferative activity against human BXPC-3 cells assessed as inhibition of cell proliferation incubated for 3 days by CellTiter-Glo Luminescent Cell Viability Assay; type: functional, cell-based; conditions: BXPC-3, 72 h; in short: as §1
[18] = target: Protein kinase C beta type (Homo sapiens, UniProt P05771); experiment: Inhibition of human PKCbeta1 in presence of ATP
Sequence of Protein kinase C beta type (P05771 whole entry): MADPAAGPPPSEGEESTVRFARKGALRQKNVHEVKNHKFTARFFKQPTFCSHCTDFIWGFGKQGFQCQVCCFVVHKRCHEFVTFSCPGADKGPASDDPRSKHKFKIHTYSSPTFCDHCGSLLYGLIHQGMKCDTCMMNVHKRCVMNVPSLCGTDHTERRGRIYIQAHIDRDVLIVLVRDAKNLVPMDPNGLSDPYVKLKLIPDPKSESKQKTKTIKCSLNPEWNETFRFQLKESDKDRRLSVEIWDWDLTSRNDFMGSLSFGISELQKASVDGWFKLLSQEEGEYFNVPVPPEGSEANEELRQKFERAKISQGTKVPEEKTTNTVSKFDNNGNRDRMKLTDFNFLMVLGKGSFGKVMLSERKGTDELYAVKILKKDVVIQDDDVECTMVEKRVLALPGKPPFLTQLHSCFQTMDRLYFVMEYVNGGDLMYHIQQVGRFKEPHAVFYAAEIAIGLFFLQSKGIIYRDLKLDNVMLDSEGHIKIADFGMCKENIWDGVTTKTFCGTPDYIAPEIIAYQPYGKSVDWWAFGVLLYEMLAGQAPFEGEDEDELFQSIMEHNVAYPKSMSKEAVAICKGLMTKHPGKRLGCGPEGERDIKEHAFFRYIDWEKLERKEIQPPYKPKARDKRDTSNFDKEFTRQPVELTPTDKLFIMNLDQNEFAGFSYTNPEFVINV

[19] = test system: HCC1954; experiment: Antiproliferative activity against human HCC1954 cells assessed as inhibition of cell proliferation incubated for 3 days by CellTiter-Glo Luminescent Cell Viability Assay; type: functional, cell-based; conditions: HCC1954, 72 h; in short: as §1
[20] = test system: GTL 16 cell line; experiment: Antitumor activity against human GTL-16 cell line xenografted in nude mouse assessed as tumor growth inhibition at 20 mg/kg, po administered once daily for 9 to 18 days relative to control; type: functional; conditions: time 9-18 day, read-out: TGI
In short: (§2)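 Tumor cells were implanted s.c. into the right flank of female nu/nu nude mice aged 6–8 weeks. Animals were randomized into treatment groups once tumors were established (example: day 8 postimplant, about 170 mm3, animals >22 g). Compound in 0.5% methylcellulose was given by oral gavage. Tumors were measured with calipers two to three times per week.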

[21] = test system: A549; experiment: Antitumor activity against human A549 cells xenografted in nude mouse assessed as tumor growth inhibition at 10 mg/kg, po administered once daily for 9 to 18 days relative to control; type: functional; conditions: time 9-18 day, read-out: TGI; in short: as §2
[22] = test system: HCT-116; experiment: Inhibition of anchorage independent cell growth in human HCT-116 cells incubated for 6 days by Alamar blue reagent based fluorescence plate reader analysis; type: functional; conditions: HCT-116, 144 h
[23] = test system: NCI-H520; experiment: Inhibition of anchorage independent cell growth in human NCI-H520 cells incubated for 6 days by Alamar blue reagent based fluorescence plate reader analysis; type: functional; conditions: NCI-H520, 144 h
[24] = test system: NCI-H2087; experiment: Inhibition of anchorage independent cell growth in human NCI-H2087 cells incubated for 6 days by Alamar blue reagent based fluorescence plate reader analysis; type: functional; conditions: NCI-H2087, 144 h

Cc1nc(Nc2n[nH]c3c2CN(C(=O)N[C@H](CN(C)C)c2ccccc2)C3(C)C)c2sccc2n1 [PF-03758309]
IC50 [1]: 1.8 nM
IC50 [2]: 4.8 nM
IC50 [3]: 40 nM
Activity [4]: 54%
IC50 [5]: 1320 nM
IC50 [6]: 513 nM
IC50 [7]: 3.45 nM
IC50 [8]: 36 nM
IC50 [9]: 6.25 nM
IC50 [10]: 10000 nM
IC50 [11]: 2.7 nM
inhibition [12]: 74%
IC50 [13]: 20 nM
Ki [14]: 32 nM
IC50 [15]: 3370 nM
inhibition [16]: 92%
IC50 [17]: 39 nM
IC50 [18]: 280 nM
IC50 [19]: 0.33 nM
inhibition in vivo at 20 mg/kg [20]: 28%
inhibition in vivo at 10 mg/kg [21]: 71%
IC50 [22]: 0.24 nM
IC50 [23]: 1.13 nM
IC50 [24]: 1.36 nM
